Reference: paper PMC7114883 (ACS Omega, 2020)
Converted amounts (≈) assume the structure as drawn. Where two headings read alike, the source gives them in different places.

Assays:
P. falciparum NF54 [1] = details: read-out: IC50 PfNF54; reference drugs; ref Singh et al. 33; cited from earlier work
P. falciparum K1 [2] = details: read-out: IC50 PfK1; reference drugs; ref Singh et al. 33; cited from earlier work
hERG channel = hERG channel (Homo sapiens, UniProt Q12809); test: hERG channel inhibition; assay type: biochemical
Sequence of hERG channel (Q12809 whole entry): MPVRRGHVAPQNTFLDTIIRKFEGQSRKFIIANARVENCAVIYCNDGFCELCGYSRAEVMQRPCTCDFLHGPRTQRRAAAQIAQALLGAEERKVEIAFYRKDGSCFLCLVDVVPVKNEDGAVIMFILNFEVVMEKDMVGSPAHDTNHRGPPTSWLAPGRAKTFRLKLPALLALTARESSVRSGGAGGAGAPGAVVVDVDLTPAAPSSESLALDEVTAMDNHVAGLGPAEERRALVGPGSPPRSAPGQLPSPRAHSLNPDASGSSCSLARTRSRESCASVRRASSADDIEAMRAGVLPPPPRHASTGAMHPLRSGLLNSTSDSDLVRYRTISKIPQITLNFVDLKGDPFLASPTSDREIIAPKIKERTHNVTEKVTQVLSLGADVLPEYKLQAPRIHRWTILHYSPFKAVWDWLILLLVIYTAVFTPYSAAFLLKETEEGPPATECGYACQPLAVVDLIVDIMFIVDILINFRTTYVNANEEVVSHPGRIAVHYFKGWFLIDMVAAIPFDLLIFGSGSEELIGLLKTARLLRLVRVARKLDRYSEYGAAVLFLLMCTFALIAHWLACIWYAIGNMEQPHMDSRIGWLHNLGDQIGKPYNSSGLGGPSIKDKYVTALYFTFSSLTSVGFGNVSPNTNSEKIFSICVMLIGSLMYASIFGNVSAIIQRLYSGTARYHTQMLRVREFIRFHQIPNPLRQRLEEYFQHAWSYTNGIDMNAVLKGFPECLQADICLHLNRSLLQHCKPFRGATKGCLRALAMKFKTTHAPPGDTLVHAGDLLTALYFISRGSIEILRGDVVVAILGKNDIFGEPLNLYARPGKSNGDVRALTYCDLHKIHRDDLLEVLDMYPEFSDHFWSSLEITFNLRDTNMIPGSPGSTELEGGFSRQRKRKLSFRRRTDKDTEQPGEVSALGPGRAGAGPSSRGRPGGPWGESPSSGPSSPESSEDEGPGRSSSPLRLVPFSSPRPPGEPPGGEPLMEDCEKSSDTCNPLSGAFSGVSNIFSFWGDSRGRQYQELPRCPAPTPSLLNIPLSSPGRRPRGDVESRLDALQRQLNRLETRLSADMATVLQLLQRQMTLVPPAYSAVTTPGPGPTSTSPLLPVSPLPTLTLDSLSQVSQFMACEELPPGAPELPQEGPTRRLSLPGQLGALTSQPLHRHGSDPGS

Solubility at pH 6.8 = assay type: physicochemical; details: pH 6.8, aqueous buffer
[3] = PAMPA parallel artificial membrane permeability assay; assay type: in vitro ADME; details: fraction absorbed
[4] = In vitro metabolic stability in mouse liver microsomes; assay type: in vitro ADME
[5] = In vitro metabolic stability in human liver microsomes; assay type: in vitro ADME
P. falciparum NF54 [6] = test: Pf NF54 activity determined at NITD; assay type: cell-based; details: Plasmodium falciparum, NF54, read-out: IC50 PfNF54
[7] = Aqueous solubility, miniaturized shake flask method; assay type: physicochemical; details: aqueous solution, 25 °C, thermodynamic from solid
[8] = Microsomal metabolic stability, human liver microsomes; assay type: in vitro ADME; details: pooled human liver microsomes, pH 7.4
In short: (§1)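 Test compound at 0.1 μM incubated at 37 °C, in duplicate, with liver microsomes (mouse, rat or pooled human; final protein 0.4 mg/mL) in 0.1 M phosphate buffer pH 7.4, with and without 1 mM NADPH. Quenched with ice-cold acetonitrile containing internal standard, centrifuged, and supernatant analysed by LC–MS/MS. Parent remaining after 30 min expressed as percent.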

[9] = Microsomal metabolic stability, mouse liver microsomes; assay type: in vitro ADME; details: pH 7.4
In short: as §1

[10] = Microsomal metabolic stability, rat liver microsomes; assay type: in vitro ADME; details: pH 7.4
In short: as §1

[11] = Pharmacokinetic studies in rats; assay type: in vivo; details: rat, plasma, iv, 1 mg/kg
[12] = P. berghei mouse model efficacy; assay type: in vivo, Plasmodium berghei (NMRI mice); details: female, NMRI, plasma, po, 100 mg/kg
[13] = P. falciparum SCID mouse model efficacy; assay type: in vivo, Plasmodium falciparum (NOD-scid IL-2Rγnull mice); details: female, NOD-scid IL-2Rγnull, plasma, po, 25 mg/kg
P. falciparum NF54 [14] = test: In vitro antiplasmodium assay; assay type: cell-based, Plasmodium falciparum; details: for in vitro antiplasmodium activity (in words): authors' Pf assays
P. falciparum K1 [15] = test: In vitro antiplasmodium assay; assay type: cell-based; details: Plasmodium falciparum, K1, read-out: IC50 PfK1
[16] = test system: Chinese hamster ovarian (CHO) cell line; test: Cytotoxicity MTT assay; assay type: cell-based; details: CHO cells, relative to 4-unsubstituted compound 3
[17] = test system: Chinese hamster ovarian (CHO) cell line; details: read-out: IC50 (CHO); reference drug; ref Singh et al. 33; cited from earlier work
[18] = Plasmodium falciparum, NF54, read-out: IC50 PfNF54, drug-sensitive NF54 strain, mean of ≥2 independent experiments
[19] = read-out: IC50 PfNF54, drug-sensitive NF54 strain, mean of ≥2 independent experiments

C[C@H]1[C@H](OC(=O)CCC(=O)O)O[C@@H]2O[C@@]3(C)CC[C@H]4[C@H](C)CC[C@@H]1[C@@]24OO3 [Artesunate]
IC50 (P. falciparum NF54 [1]): 4 nM | IC50 (P. falciparum K1 [2]): 3 nM

CCN(CC)CCCC(C)Nc1ccnc2cc(Cl)ccc12 (stereo not shown) [Chloroquine]
IC50 (P. falciparum NF54 [1]): 16 nM | IC50 (P. falciparum K1 [2]): 194 nM

c1ccc(Cn2c(N3CCNCC3)nc3ccccc32)cc1 [Compound 1, Lerisetron, reference compound]
IC50 (hERG channel): 320 nM | solubility (Solubility at pH 6.8): > 1000 µM | PAMPA (%FA) [3]: 99 %FA | In vitro metabolic stability in liver microsomes, mouse [4]: 29 µL/min/mg | In vitro metabolic stability in liver microsomes, human [5]: 26.6 µL/min/mg | IC50 (P. falciparum NF54 [6]): 810 nM

Cl.Clc1ccc2c(c1)nc(N1CCNCC1)n2Cc1ccccc1 [Compound 3]
solubility at 20 h ([7]; pH 2, simulated gastric fluid): 150 µM | solubility at 20 h ([7]; pH 6.5, aqueous buffer): 140 µM | IC50 (hERG channel): 9 nM | remaining at 0.5 h, 0.1 μM [8]: 74.4% | remaining at 0.5 h, 0.1 μM [9]: 63% | remaining at 0.5 h, 0.1 μM [10]: 42.1% | half-life [11]: 1.98 h | AUC [12]: 377 µM·h | Cmax [12]: 20.6 µM | AUC [13]: 86 µM·h | Cmax [13]: 5.2 µM | solubility (Solubility at pH 6.8): 770 µM | PAMPA (%FA) [3]: 99 %FA

FC(F)(F)c1ccc2c(c1)nc(N1CCNCC1)n2Cc1ccccc1 [Compound 14c]
IC50 (hERG channel): 150 nM | remaining at 0.5 h, 0.1 μM [8]: 92.2% | remaining at 0.5 h, 0.1 μM [9]: 82% | remaining at 0.5 h, 0.1 μM [10]: 95.6%

c1ccc2c(c1)nc(N1CCNCC1)n2Cc1ccncc1 [Compound 14i]
IC50 (P. falciparum NF54 [14]; [18]): > 10000 nM | in vitro antiplasmodium activity (in words) (P. falciparum NF54 [14]): inactive

Clc1ccc2c(c1)nc(N1CCOCC1)n2Cc1ccccc1 [Compound 16a, 4-(1-Benzyl-5-chloro-1H benzo[d]imidazol-2-yl)morpholine]
IC50 (P. falciparum NF54 [14]; [18]): > 1000 nM

Brc1ccc2c(c1)nc(N1CCNCC1)n2Cc1ccccc1 [Compound 16b, 1-Benzyl-5-bromo-2-(piperazin-1-yl)-1H-benzo[d]imidazole]
IC50 (P. falciparum NF54 [14]; [19]): 42.4 nM | IC50 (hERG channel): 30 nM | remaining at 0.5 h, 0.1 μM [8]: 88.2% | remaining at 0.5 h, 0.1 μM [9]: 94% | remaining at 0.5 h, 0.1 μM [10]: 89.8%

Cl.Clc1ccc2c(c1)nc(N1CCNCC1)n2CCc1ccccc1 [Compound 16g, 5-Chloro-1-phenethyl-2-(piperazin-1-yl)-1H-benzo[d]imidazole Hydrochloride]
IC50 (P. falciparum NF54 [14]; [18]): > 1000 nM | in vitro antiplasmodium activity (in words) (P. falciparum NF54 [14]): inactive

O=C1CN(c2nc3cc(Cl)ccc3n2Cc2ccccc2)CCN1 [Compound 17]
IC50 (P. falciparum NF54 [14]; [18]): > 1000 nM | IC50 (hERG channel): 2300 nM

CC(=O)N1CCN(c2nc3cc(Cl)ccc3n2Cc2ccccc2)CC1 [Compound 18]
IC50 (P. falciparum NF54 [14]; [18]): > 1000 nM | IC50 (hERG channel): 390 nM

N#CCN1CCN(c2nc3cc(Cl)ccc3n2Cc2ccccc2)CC1 [Compound 19]
IC50 (P. falciparum NF54 [14]; [18]): 306 nM | IC50 (P. falciparum K1 [15]): 454 nM | solubility at 20 h ([7]; pH 2, simulated gastric fluid): > 150 µM | solubility at 20 h ([7]; pH 6.5, aqueous buffer): < 5 µM | IC50 (hERG channel): 180 nM | remaining at 0.5 h, 0.1 μM [8]: 8.6% | remaining at 0.5 h, 0.1 μM [9]: 2% | remaining at 0.5 h, 0.1 μM [10]: 1.2%

O=C(O)CN1CCN(c2nc3cc(Cl)ccc3n2Cc2ccccc2)CC1 [Compound 20]
IC50 (P. falciparum NF54 [14]; [18]): > 10000 nM | in vitro antiplasmodium activity (in words) (P. falciparum NF54 [14]): inactive | solubility at 20 h ([7]; pH 6.5, aqueous buffer): 200 µM (≈ 77 µg/mL)

O=C(NCCCNc1nc2ccccc2n1Cc1ccccc1)c1cc(Cl)cc(Cl)c1 [Compound 21]
IC50 (P. falciparum NF54 [14]; [18]): 9510 nM | in vitro antiplasmodium activity (in words) (P. falciparum NF54 [14]): completely inactive | solubility at 20 h ([7]; pH 2, simulated gastric fluid): 10 µM (≈ 4.53 µg/mL)

Cc1ccc(C(=O)N2CCN(c3nc4ccccc4n3C)CC2)cc1.Cl [Compound 22]
IC50 (P. falciparum NF54 [14]; [18]): > 10000 nM | in vitro antiplasmodium activity (in words) (P. falciparum NF54 [14]): completely inactive

Cc1ccc(C(=O)N2CCN(c3nc4cc(Cl)ccc4n3Cc3ccccc3)CC2)cc1 [Compound 23]
IC50 (P. falciparum NF54 [14]; [18]): > 10000 nM | in vitro antiplasmodium activity (in words) (P. falciparum NF54 [14]): completely inactive

O=S(=O)(c1ccc(Cl)cc1)N1CCN(c2nc3cc(Cl)ccc3n2Cc2ccccc2)CC1 [Compound 25]
IC50 (P. falciparum NF54 [14]; [18]): 5260 nM | in vitro antiplasmodium activity (in words) (P. falciparum NF54 [14]): completely inactive

Cc1ccc(Cn2c(N3CCC(C(=O)NCc4cccs4)CC3)nc3ccccc32)cc1 [Compound 26, 1-(1-(4-methylbenzyl)-1H-benzo[d]imidazol-2-yl)-N-(thiophen-2-ylmethyl)piperidine-4-carboxamide]
IC50 (P. falciparum NF54 [14]; [18]): 600 nM | in vitro antiplasmodium activity (in words) (P. falciparum NF54 [14]): weakly active | solubility at 20 h ([7]; pH 6.5, aqueous buffer): < 5 µM

C[C@@H]1CN(c2nc3cc(Cl)ccc3n2Cc2ccccc2)C[C@H](C)N1 [Compound 27]
IC50 (hERG channel): 17 nM | remaining at 0.5 h, 0.1 μM [8]: 23.2% | remaining at 0.5 h, 0.1 μM [9]: 31.3% | remaining at 0.5 h, 0.1 μM [10]: 36.5%

NC1CCN(c2nc3cc(Cl)ccc3n2Cc2ccccc2)CC1 [Compound 28]
IC50 (hERG channel): 70 nM | remaining at 0.5 h, 0.1 μM [8]: 80.9% | remaining at 0.5 h, 0.1 μM [9]: 76% | remaining at 0.5 h, 0.1 μM [10]: 39.9%

NCCNc1nc2cc(Cl)ccc2n1Cc1ccccc1 [Compound 33, N^1-(1-benzyl-5-chloro-1H-benzo[d]imidazol-2-yl)ethane-1,2-diamine]
IC50 (hERG channel): 2200 nM | hERG safety window (hERG channel; hERG versus antiplasmodium activity): 10 fold | remaining at 0.5 h, 0.1 μM [8]: 98.9% | remaining at 0.5 h, 0.1 μM [9]: 71.2% | remaining at 0.5 h, 0.1 μM [10]: 88%

NCCCNc1nc2cc(Br)ccc2n1Cc1ccccc1 [Compound 41, N^1-(1-Benzyl-5-bromo-1H-benzo[d]imidazol-2-yl)propane-1,3-diamine]
remaining at 0.5 h, 0.1 μM [8]: 99.4% | remaining at 0.5 h, 0.1 μM [9]: 98.6% | remaining at 0.5 h, 0.1 μM [10]: 97%

Cl.Clc1ccc2c(nc(N3CCNCC3)n2Cc2ccccc2)c1Cl [Compound 42a]
fold more cytotoxic than 3 [16]: ~4 fold | IC50 (hERG channel): 590 nM | remaining at 0.5 h, 0.1 μM [8]: 76.3% | remaining at 0.5 h, 0.1 μM [9]: 72.5% | remaining at 0.5 h, 0.1 μM [10]: 66.1%

Clc1ccc2c(nc(N3CCNCC3)n2Cc2ccccc2)c1Br [Compound 42k]
fold more cytotoxic than 3 [16]: ~4 fold | remaining at 0.5 h, 0.1 μM [8]: 97.4% | remaining at 0.5 h, 0.1 μM [9]: 91.6% | remaining at 0.5 h, 0.1 μM [10]: 93.8%

Clc1ccc2c(c1)nc(C1CCNCC1)n2Cc1ccccc1 [Compound 46a, 1-Benzyl-5-chloro-2-(piperidin-4-yl)-1H-benzo[d]imidazole]
IC50 (P. falciparum NF54 [14]; [19]): 37.9 nM | IC50 (hERG channel): 460 nM | remaining at 0.5 h, 0.1 μM [8]: 91.8% | remaining at 0.5 h, 0.1 μM [9]: 97.6% | remaining at 0.5 h, 0.1 μM [10]: 92.9%

Brc1ccc2c(c1)nc(C1CCNCC1)n2Cc1ccccc1 [Compound 46b]
remaining at 0.5 h, 0.1 μM [8]: 99.3% | remaining at 0.5 h, 0.1 μM [9]: 97.4% | remaining at 0.5 h, 0.1 μM [10]: 97.7%

COC(=O)c1ccc2c(c1)nc(C1CCNCC1)n2Cc1ccccc1 [Compound 46d]
in vitro antiplasmodium activity (in words) (P. falciparum NF54 [14]): inactive

CS(=O)(=O)c1ccc2c(c1)nc(C1CCNCC1)n2Cc1ccccc1.Cl [Compound 46e]
in vitro antiplasmodium activity (in words) (P. falciparum NF54 [14]): inactive

c1ccc(Cn2c(N3CCNCC3)nc3cnccc32)cc1 [Compound 57b]
IC50 (P. falciparum NF54 [14]; [18]): > 1000 nM | in vitro antiplasmodium activity (in words) (P. falciparum NF54 [14]): inactive

Cl.c1ccc(Cn2c(N3CCNCC3)nc3ccccc32)nc1 [Compound 59]
IC50 (P. falciparum NF54 [14]; [18]): 9770 nM | in vitro antiplasmodium activity (in words) (P. falciparum NF54 [14]): inactive

Cl.Cn1c(N2CCNCC2)nc2ccccc21 [Compound 60, 1-methyl-2-(piperazin-1-yl)-1H-benzo[d]imidazole hydrochloride]
IC50 (P. falciparum NF54 [14]; Plasmodium falciparum, NF54, read-out: IC50 PfNF54): > 10000 nM | in vitro antiplasmodium activity (in words) (P. falciparum NF54 [14]): inactive

CC[C@H]1CN2CCc3cc(OC)c(OC)cc3[C@@H]2C[C@@H]1C[C@H]1NCCc2cc(OC)c(OC)cc21 [Emetine]
IC50 [17]: 95 nM
